This is a sample that favours compounds with a hit; in the whole collection about 12% have one here.
MT stabilize HCS: microtubule stabilization, imaging screen; % tubulin-high responders, % at 10 µM; HeLa tubulin immunostaining HCS, 24 h; share of cells brighter than vehicle mean+2SD; 0.83% of 200,000 active; AID 2205;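 active means plate Z-score above 3 for both tubulin-high and condensed-nucleus cell shares, with cell loss under 80%, at 10 µM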;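 further: anti alpha tubulin signal scored within the nucleus-defined area of each cell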
L major viab: reduces viability of Leishmania major promastigotes; resazurin fluorescence viability; 9% of 200,000 active; inhibition, % at 10 µM; in the data active means inhibition above about 50%;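 further: promastigotes grown with compound for 44 hours at 28 °C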
Dynein transport: dynein cargo transport inhibition; AID 1381; 3617.4 mouse cells, GR-EGFP nuclear translocation imaging; test concentration mostly 20 µM; stimulated with dexamethasone, 1 µM; stronger effect = lower value; z-score, hits read low; 0.47% of 220,000 active;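 active means plate z-score of nuclear minus cytoplasmic receptor signal below a set negative limit, without overly bright fluorescence or cell loss, cut at about -3.5 in these data, passing the limit was not always enough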;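 further: z-score of nuclear minus cytoplasmic ring GR-EGFP intensity difference per well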
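Buffer or medium: Induction medium lacking tetracycline, stripped serum | Also added: Dexamethasone agonist, 1.0 µM final, for 30 min | Timing: 48 h induction, 1 h compound, 30 min dex at 37 °C | Detection: Formaldehyde fixation, Hoechst nuclear stain, 10x automated fluorescence imaging | Measure: Nuclear versus cytoplasmic GR-EGFP signal, averaged per well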
bCat nuc transl: beta-catenin nuclear translocation modulation | HeLa beta-catenin nuclear translocation, immunofluorescence imaging | nuclear translocation activity, % at 5 µM | 0.3% of 190,000 active;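 active means nuclear translocation activity above 50% at 5 µM, with a well cell count of 50 or more; inconclusive means wells under 50 cells across six images, flagged as toxic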;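 further: per-cell ratio of nuclear to cytoplasmic median beta-catenin stain intensity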
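Test system: human HeLa cells, endogenous beta-catenin. Times: 24 h compound exposure, 37°C. Measured by: beta-catenin immunofluorescence imaging with DAPI.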
CHOP inh: CHOP inhibition in unfolded protein response; CHO-K1 CHOP-promoter luciferase, tunicamycin-induced, 15-18 h; inhibition, % at 10 µM; 3.8% of 220,000 active;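 active means compounds that reduced the stress-induced luciferase reporter signal by more than about 70% of percent inhibition, limit read from the data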
Autophagy mod: alters autophagy in cells. calls only at 10 µM (by protocol). 0.98% of 190,000 active. AID 463193. MEF GFP-LC3 puncta imaging; test concentration mostly 10 µM;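 active means percentage of spot-positive cells more than 3 SD above its plate mean, without a fluorescence outlier flag or 80% toxicity; inconclusive means no clear call, values can overlap the other calls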
Hits are given with their value; - = inactive; ? = inconclusive; . = no result given; + = active, no number.

SMILES | MT stabilize HCS | L major viab | Dynein transport | bCat nuc transl | CHOP inh | Autophagy mod
Fc1ccc(N2CCN(C(c3cccs3)c3nnnn3CCc3ccccc3)CC2)cc1 (centres undefined) | - | 70.5 | - | - | - | -
CC(C)n1c(=S)[nH]c2cc(Cl)ccc21 | . | . | - | - | - | .
COc1ccc(Br)c(C(=O)Nc2ccc(F)cc2)c1 | . | . | - | - | - | .
CCN1C(=O)[C@H]2[C@H]3[C@H](O)[C@H](O)C/C(=N\O[C@H](C)c4cn([C@H](CO)Cc5ccccc5)nn4)[C@@H]3CC[C@H]2C1=O | - | - | - | - | - | -
CCCN(CCC)C(=O)CC(c1ccccc1)c1cc(Br)ccc1O (centres undefined) | - | - | - | - | 92 | -
CCOC(=O)C1=C(N)N(c2cc(S(=O)(=O)N3CCOCC3)ccc2Cl)C(=O)C1 | - | - | - | - | - | -
COc1ccc(N(CC(=O)Nc2ccc3c(c2)OCO3)S(=O)(=O)c2ccccc2)c(OC)c1 | - | 71.0 | - | - | - | -
O=S(=O)(NC1CCCC1)c1cccc(S(=O)(=O)N2CCC(n3nnc4ccccc43)CC2)c1 | - | - | - | - | - | -
CCOC(=O)c1nnn(-c2nonc2N)c1CN(C)Cc1ccccc1 | - | - | - | - | 81 | -
Cc1cc(C)c2sc(N(CCCN(C)C)C(=O)c3ccc(Br)s3)nc2c1 | - | 54.5 | - | - | - | -
O=C(CSc1nn(-c2ccccc2)c(=S)s1)Nn1cnnc1 | - | - | - | - | - | -
S=C(c1cn(CCOc2ccccc2)c2ccccc12)N1CCCC1 | - | 98.4 | - | - | - | -
O=C(Nc1cccc(C(=O)O)c1)/C(=C/c1ccc([N+](=O)[O-])cc1)NC(=O)c1ccccc1 | - | - | - | - | - | -
O=[N+]([O-])c1nn(-c2ccccc2)n(O)c1=NCCc1ccccc1 | - | 91 | - | - | - | -
CCOC(=O)C1CCN(c2ncnc3c2oc2ccc(Cl)cc23)CC1 | - | - | - | - | - | -
Cc1cc2cc3c(cc2nc1SCC(=O)Nc1nc(C)c(C)s1)OCO3 | - | 83 | - | - | - | -
COc1ccc(C(=O)C2CCCN(Cc3sc(N4CCCC4)nc3Cl)C2)c(OC)c1 (centres undefined) | - | 99.4 | - | - | - | -
Cc1[nH]c2ccccc2c1C(=O)CN1CC(C)OC(C)C1 (centres undefined) | . | . | - | - | - | .
Cc1cc(C)c(C)c(S(=O)(=O)NCC(=O)Nc2sc3c(c2C(N)=O)CCCC3)c1C | - | - | - | - | 94.6 | -
CC(=O)c1ccc(N2CCN(C(=S)Nc3cccc(Cl)c3)CC2)cc1 | - | 57 | - | . | - | -
CCn1nc(C)c(/C=N/NC(=O)c2ccc3c(c2)c(C)c(C)n3Cc2ccccc2)c1C | - | - | - | - | - | -
O=C1c2ccccc2C(=O)N1Cc1nc2ccccc2c(=O)n1CCCn1ccnc1 | - | - | - | - | - | -
CCn1c2ccccc2c2nnc(SCC(=O)NC3CCS(=O)(=O)C3)nc21 (centres undefined) | - | - | - | - | - | -
Cc1nc(NC(=O)COC(=O)c2ccc(S(=O)(=O)N3CCc4ccccc4C3)cc2)c(Cl)cc1Cl | - | - | - | - | - | -
Cc1cc2oc(=O)cc(CN3CCN(C/C=C/c4ccccc4)CC3)c2cc1O | - | 100 | - | - | - | -
SMILES | MT stabilize HCS | L major viab | Dynein transport | bCat nuc transl | CHOP inh | Autophagy mod
CN(C)N=Nc1nc2c(c(=O)n(C)c(=O)n2C)n1CC1CO1 (centres undefined) | . | . | - | - | - | .
Cc1nnc(C)c2c(C)n(-c3ccccc3N)c(C)c12 | - | - | - | - | - | -
O=C(O)CCc1ccccc1OC(=O)c1ccccc1 | . | . | - | - | - | .
COc1ccc(S(=O)(=O)N2CCOCC2)cc1NC(=O)CN(C)Cc1c(F)cccc1Cl | - | - | - | - | - | -
COC(=O)C1=C(C)N(c2ccc(Cl)cc2)/C(=C/c2ccc(O)cc2)C1=O | - | 84 | - | - | - | -
CCC(C)C(NC(N)=O)C(=O)Nc1ccc(OCc2ccccc2)cc1 (centres undefined) | . | . | - | - | - | .
COc1ccccc1NC(=O)c1oc2ccccc2c1NC(=O)c1cc(OC)c(OC)c(OC)c1 | 36.4 | - | - | . | . | +
COc1ccccc1N1CCN(CCCCNS(=O)(=O)c2cccc3c(N(C)C)cccc23)CC1 | . | . | . | . | - | .
COC(=O)C1=C(C)NC(C)=C(C(=O)OC)C1c1ccc(-c2cccc(Cl)c2Cl)o1 | - | 79 | - | - | - | -
CC(C)(C)c1nn(-c2ccccc2)c2[nH]c(=O)c(CNCc3ccc4c(c3)OCO4)cc12 | - | - | - | . | 94.2 | -
c1ccc(CSc2ccc(-c3cccnc3)nn2)cc1 | - | - | - | - | - | -
Cc1ccn2cc(C(=O)Nc3nnc(C)s3)nc2c1 | - | - | - | - | - | -
Cn1c(=O)cc(-c2ccccc2)c2ccccc21 | - | - | - | - | 80 | -
O=C1CC(c2ccccc2)CC2=C1CN(C1CCCCC1)CN2 (centres undefined) | 50.8 | 81.5 | - | - | - | -
CNC(=S)N(Cc1ccc(OC)cc1)C1CC(=O)N(c2ccc(Cl)cc2)C1=O (centres undefined) | - | 52 | - | . | - | -
CC(CCc1ccccc1)NC(=O)C(Cc1ccccc1)NS(=O)(=O)c1cccs1 (centres undefined) | - | 89 | - | - | - | -
CCCCc1ccc(-c2csc(/C(C#N)=C\c3ccc(C)o3)n2)cc1 | - | - | - | - | - | -
COc1ccc(/C(C)=N/OC/C(O)=C(\C#N)c2nc3ccccc3[nH]2)cc1 | - | - | - | - | - | -
Cc1cc(OCc2cn3cccnc3n2)ccc1Cl | - | - | - | - | - | -
Clc1ccc(-c2csc(-c3cccnc3)n2)s1 | . | . | - | - | - | .
O=C1CCCC2=C1C(O)(C(F)(F)F)C(=O)N2Cc1ccccc1 (centres undefined) | - | 60.6 | - | - | - | -
CCCSc1ccc2nc(NC(=O)OC)[nH]c2c1 | 20 | - | - | . | - | -
C[C@]1(C(=O)NCc2cc(F)cc(C(F)(F)F)c2)C=C[C@@H](Cc2ccccc2)N1C(=O)c1ccccc1 | - | - | - | - | - | -
Cc1ccc([N+](=O)[O-])c(C(=O)N/N=C/c2cccs2)c1 | . | . | - | - | - | .
CC1=CCC2C(=O)N(c3ccccc3OC(=O)c3ccccc3F)C(=O)C2C1 (centres undefined) | - | - | - | . | - | -
SMILES | MT stabilize HCS | L major viab | Dynein transport | bCat nuc transl | CHOP inh | Autophagy mod
O=c1[nH]c2cc(NCCO)c([N+](=O)[O-])cc2[nH]1 | - | - | - | - | - | -
C/C(=N\NC(=O)CCC(=O)Nc1ccc(C)c(C)c1)c1cccs1 | - | - | - | - | - | -
O=C(CNC(=O)c1ccc(S(=O)(=O)N2CCCC2)cc1)N/N=C/c1ccc(Cl)cc1 | - | 91 | - | - | - | -
CC(=O)Nc1cccc(/C(C)=N\NC(=O)c2ccc(Cn3nc([N+](=O)[O-])c(Cl)c3C)o2)c1 | - | - | - | - | - | -
Cc1ccc(S(=O)(=O)N2C(=O)CCC2C(=O)Nn2cnnc2)cc1 (centres undefined) | - | - | - | - | - | -
NC(=O)c1ccc(NC(=O)Cn2c(=O)n(-c3ccccc3)c(=O)c3oc4ccccc4c32)cc1 | - | - | - | - | - | -
CC(C)c1ccc(NC(=O)C(=O)C2C(=O)Nc3ccccc32)cc1 (centres undefined) | - | - | - | - | 74 | -
Cc1ccc2nc(SCC(=O)Nc3ccccc3N3CCOCC3)c(C#N)cc2c1 | 46 | - | - | - | - | +
CCOC(=O)N1CCC(NC(=O)c2ccc(CS(=O)(=O)c3ccc(OC)cc3)o2)CC1 | - | - | - | . | - | -
COc1cc(/C=c2\s/c(=C(/C#N)C(=O)N3CCCC3)n(-c3ccccc3)c2=O)ccc1O | - | - | - | - | 94.7 | -
Cn1c(=O)c2c(SCC(=O)N3CCCc4ccccc43)nc(CC(C)(C)C)nc2n(C)c1=O | - | 52 | - | - | 84 | ?
